The test system of one series is K562/R7. In words: Inhibition of p-gp (unknown origin) in doxorubicin-resistant human K562/R7 cells assessed as increase in daunorubicin accumulation measured as fluorescence ratio at 10 uM incubated for 1 hr with 10 uM daunorubicin by flow cytometry relative to control. The class given is cell-based. In a few lines: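 Resistant K562/R7 cells ([…]) incubated 1 h at 37 °C in RPMI 1640 with daunorubicin 10 µM, with or without steroid at 10 µM; intracellular fluorescence read by flow cytometry. Accumulation index = daunorubicin fluorescence ratio with/without modulator. Cyclosporin A as positive control. Duplicates, at least three separate experiments.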

Series [1] can be described thus: Intrinsic cytotoxicity against human K562 cells assessed as cell survival […] by MTT assay. Format: cell-based. To be noted: read-out: Survival. Background: Tetrazolium assays rely on reduction of a dye to a coloured formazan, in cell work by metabolically active cells.

In the case of `CC(=O)[C@H]1CC[C@H]2[C@H]3[C@H]([C@H](O[C@H]4CCCCO4)C[C@]12C)[C@@]1(C)CCC(=O)C[C@H]1C[C@H]3OC1CCCCO1` (mixture of isomers), the Ratio in the series with K562/R7 was determined as 2.5. Besides, the viability in series [1] was 84.4%.
Turning to `COCO[C@@H]1C[C@@H]2CC(=O)CC[C@]2(C)[C@H]2C[C@H](OC(=O)c3ccccc3)[C@]3(C)[C@@H](C(C)CCC(=O)OC)CC[C@H]3[C@H]12` (some centres not stated), in the series with K562/R7, the Ratio was found to be 3.8. Further, the viability in series [1] stood at 43.5%.
Regarding `CC(=O)[C@H]1CC[C@H]2[C@H]3[C@H]([C@H](OC(=O)c4ccccc4)C[C@]12C)[C@@]1(C)CCC(=O)C[C@@H]1C[C@H]3OC(=O)c1ccccc1`, the Ratio in the series with K562/R7 is 2.5. Moreover, the viability in series [1] came to 71.1%.
For `COC(=O)CCC(C)[C@H]1CC[C@H]2[C@@H]3[C@H](OC4=CCOCC4)C[C@@H]4CC(=O)CC[C@]4(C)[C@H]3C[C@H](OC3=CCOCC3)[C@]12C` (some centres not stated), in that order: 3.7 and 76.3%.
On to `COCO[C@H]1C[C@H]2[C@@H]([C@H](O)C[C@@H]3CC(=O)CC[C@@]32C)[C@@H]2CC[C@H](C(C)CCC(=O)OC)[C@@]12C` (some centres not stated), for which the Ratio with K562/R7 came to 2.1. In series [1], the viability was 84.7%.
Turning to `CC(=O)[C@H]1CC[C@H]2[C@H]3[C@H]([C@H](O[C@H]4CCCCO4)C[C@]12C)[C@@]1(C)CCC(=O)C[C@H]1C[C@H]3OC(=O)c1ccccc1`, in the series on K562/R7, the Ratio is 2.3. In addition, the viability in series [1] turned out to be 100%.

The values are drawn from ChEMBL document CHEMBL3414422, “Synthesis of new steroidal inhibitors of P-glycoprotein-mediated multidrug resistance and biological evaluation on K562/R7 erythroleukemia cells” (J Med Chem, 2015).
